Legend:
Assay type in all cases: functional
[1] = system: A549; assay: In vitro cytotoxicity against A549/ATCC cell line.; conditions: Homo sapiens
Summary of the method: (§1)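 Tested by the NCI in its tumor cell panel. GI50 (M) is reported as the concentration that caused 50% inhibition of tumor cell growth.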

[2] = system: OVCAR; assay: In vitro cytotoxicity against OVCAR cell line.; conditions: Homo sapiens; summary of the method: as §1
[3] = system: HCT-15; assay: In vitro cytotoxicity against HCT-15 cell line.; conditions: Homo sapiens; summary of the method: as §1
[4] = system: SK-MEL-5; assay: In vitro cytotoxicity against SK-MEL-5 cell line.; conditions: Homo sapiens; summary of the method: as §1
[5] = system: SR; assay: In vitro cytotoxicity against SR cell line.; conditions: Homo sapiens; summary of the method: as §1
[6] = system: DMS-114; assay: In vitro cytotoxicity against DMS114 cell line.; conditions: Homo sapiens; summary of the method: as §1
[7] = target: Tubulin; assay: In vitro inhibition of tubulin polymerization.
[8] = In vitro cytotoxicity against RXF cell line.; conditions: Homo sapiens; summary of the method: as §1
[9] = system: SNB-19; assay: In vitro cytotoxicity against SNB-19 cell line.; conditions: Homo sapiens; summary of the method: as §1

Row | IC50 [7] [nM] | SMILES | GI50 [1] [nM] | GI50 [2] [nM] | GI50 [3] [nM] | GI50 [4] [nM] | GI50 [5] [nM] | GI50 [6] [nM] | GI50 [8] [nM] | GI50 [9] [nM]
1 |  | COc1cc2c(c(OC)c1OC)-c1ccc(OC)c(=O)cc1[C@@H](NC(C)=O)CC2 [COLCHICINE] | < 63.1 | < 63.1 | < 63.1 | < 63.1 |  |  |  | 
2 | 2500 | COc1ccc(CN[C@H]2CCc3cc(OC)c(OC)c(OC)c3-c3ccc(SC)c(=O)cc32)c(OC)c1OC |  | < 10 | < 10 | < 10 | < 10 | < 10 |  | 
3 |  | CCCCCC(=O)N[C@H]1CCc2cc(OC)c(OC)c(OC)c2-c2ccc(SC)c(=O)cc21 | < 10 | < 10 | < 10 | < 10 | < 10 | < 10 | < 10 | < 10
4 |  | CCOC(=O)c1c(OC)cc(C(=O)N[C@H]2CCc3cc(OC)c(OC)c(OC)c3-c3ccc(SC)c(=O)cc32)cc1OC | 427 | 32.4 | 447 | 45.7 |  | 26.3 | 234 | 324
5 | 2800 | COc1cc2c(c(OC)c1OC)-c1ccc(SC)c(=O)cc1[C@@H](NCc1cccc([N+](=O)[O-])c1)CC2 | < 10 | < 10 | < 10 | < 10 | > 100000 | < 10 | < 10 | < 10
6 | 2800 | COc1cc2c(c(OC)c1OC)-c1ccc(SC)c(=O)cc1[C@@H](NCc1ccc([N+](=O)[O-])cc1)CC2 | < 10 | < 10 | < 10 | < 10 | < 10 | < 10 | < 10 | < 10
7 | 3400 | COc1cc2c(c(OC)c1OC)-c1ccc(SC)c(=O)cc1[C@@H](NC(=O)c1cccc([N+](=O)[O-])c1)CC2 | 33.1 | 19.1 | 26.9 | 18.2 | 8.51 | 16.6 | 16.6 | 26.9
8 | 2300 | COc1cc2c(c(OC)c1OC)-c1ccc(SC)c(=O)cc1[C@@H](NCc1ccc(C#N)cc1)CC2 | < 10 | < 10 | < 10 | < 10 | < 10 | < 10 | < 10 | < 10
9 |  | COc1cc2c(c(OC)c1OC)-c1ccc(SC)c(=O)cc1[C@@H](NC(=O)c1ccc(F)cc1)CC2 | 49 | 18.2 | 42.7 | 30.2 | 16.6 | 26.9 |  | 28.8
10 | 2300 | COc1cc2c(c(OC)c1OC)-c1ccc(SC)c(=O)cc1[C@@H](NCc1ccc(F)cc1)CC2 | < 7.59 | < 7.59 | < 7.59 | < 7.59 | < 7.59 |  | < 7.59 | < 7.59
11 |  | COc1cc2c(c(OC)c1OC)-c1ccc(SC)c(=O)cc1[C@@H](NC(=O)c1ccc([N+](=O)[O-])cc1)CC2 | < 10 | < 10 | < 10 | < 10 | < 10 | < 10 | < 10 | < 10
12 | 3200 | COc1cc2c(c(OC)c1OC)-c1ccc(SC)c(=O)cc1[C@@H](NCc1ccccc1[N+](=O)[O-])CC2 | < 10 | < 10 | < 10 | < 10 |  | < 10 | < 10 | < 10
13 |  | COc1cc2c(c(OC)c1OC)-c1ccc(SC)c(=O)cc1[C@@H](NC(=O)c1ccc(C#N)cc1)CC2 | < 10 | < 10 | < 10 | < 10 | < 10 | < 10 |  | < 10
14 | 3400 | COc1cc(CN[C@H]2CCc3cc(OC)c(OC)c(OC)c3-c3ccc(SC)c(=O)cc32)cc(OC)c1 | 37.1 |  | < 10 |  | < 10 | 16.6 | < 10 | 67.6
15 |  | COc1cc2c(c(OC)c1OC)-c1ccc(SC)c(=O)cc1[C@@H](NC(=O)c1ccc(Cl)cc1)CC2 | < 10 | < 10 | < 10 | < 10 | < 10 | < 10 | < 10 | < 10
16 |  | COc1cc2c(c(OC)c1OC)-c1ccc(SC)c(=O)cc1[C@@H](NC(=O)c1ccc(OC(C)=O)cc1)CC2 | < 100 | 15.1 | < 100 | 19.5 | 7.76 | 14.4 | 27.5 | 21.4
17 |  | COc1cc(C(=O)N[C@H]2CCc3cc(OC)c(OC)c(OC)c3-c3ccc(SC)c(=O)cc32)cc(OC)c1OC | 17 | < 10 |  | < 10 | < 10 | < 10 | 33.9 | 
18 | 2500 | COc1cc2c(c(OC)c1OC)-c1ccc(SC)c(=O)cc1[C@@H](NCc1cccc(C#N)c1)CC2 | < 7.59 | < 7.59 | < 7.59 | < 7.59 | < 7.59 | < 7.59 | < 7.59 | < 7.59
